Source: ChEMBL document CHEMBL1909494, “Synthesis and structure-activity relationship studies of 4-arylthiosemicarbazides as topoisomerase IV inhibitors with Gram-positive antibacterial activity. Search for molecular basis of antibacterial activity of thiosemicarbazides” (Eur J Med Chem, 2011)
pIC50: −log10 of the molar value. Converted amounts (≈) assume the structure as drawn. The source made the active and inactive calls. No cut-off for these calls is given here.

System: Bacillus cereus
Assay: Antibacterial activity against Bacillus cereus ATCC 11778 by agar dilution method
Type: functional
Conditions: not given

O=C(NNC(=S)Nc1ccc(F)cc1F)c1cc2ccccc2[nH]1 and O=C(NNC(=S)Nc1ccc(F)cc1)c1cc2ccccc2[nH]1 are the same in MIC: 100 µg/mL (≈ 289 µM) for the first, 100 µg/mL (≈ 305 µM) for the second.

Going from O=C(O)c1cn(C2CC2)c2cc(N3CCNCC3)c(F)cc2c1=O [CIPROFLOXACIN] to Cc1nnsc1C(=O)NNC(=S)Nc1cc(F)ccc1F, the MIC rises from 1 µg/mL (≈ 3.02 µM) to 400 µg/mL (≈ 1210 µM) (400-fold).

Compared with Cc1nnsc1C(=O)NNC(=S)Nc1ccc(F)cc1, Cc1nnsc1C(=O)NNC(=S)Nc1cccc(F)c1 is 2-fold higher in MIC: 200 µg/mL (≈ 642 µM) for the first, 400 µg/mL (≈ 1280 µM) for the second.

Cc1nnsc1C(=O)NNC(=S)Nc1ccc([N+](=O)[O-])cc1 gave an MIC of 100 µg/mL (≈ 296 µM).

System: Micrococcus luteus
Assay: Antibacterial activity against Micrococcus luteus ATCC 9341 by agar dilution method
Type: functional
Conditions: not given

Compared with O=C(NNC(=S)Nc1ccc(F)cc1F)c1cc2ccccc2[nH]1, O=C(NNC(=S)Nc1ccc(F)cc1)c1cc2ccccc2[nH]1 is 2-fold lower in MIC: 100 µg/mL (≈ 289 µM) for the first, 50 µg/mL (≈ 152 µM) for the second.

First: O=C(O)c1cn(C2CC2)c2cc(N3CCNCC3)c(F)cc2c1=O [CIPROFLOXACIN]
Second: Cc1nnsc1C(=O)NNC(=S)Nc1cc(F)ccc1F
The MIC of the first is 25-fold lower: 4 µg/mL (≈ 12.1 µM) for the first, 100 µg/mL (≈ 304 µM) for the second.

Going from Cc1nnsc1C(=O)NNC(=S)Nc1ccc(F)cc1 to Cc1nnsc1C(=O)NNC(=S)Nc1cccc(F)c1, the MIC rises from 100 µg/mL (≈ 321 µM) to 200 µg/mL (≈ 642 µM) (2-fold).

In the case of Cc1nnsc1C(=O)NNC(=S)Nc1ccc([N+](=O)[O-])cc1, the MIC was 100 µg/mL (≈ 296 µM).

System: Micrococcus luteus
Assay: Antibacterial activity against Micrococcus luteus ATCC 10240 by agar dilution method
Type: functional
Conditions: not given

O=C(NNC(=S)Nc1ccc(F)cc1F)c1cc2ccccc2[nH]1 and O=C(NNC(=S)Nc1ccc(F)cc1)c1cc2ccccc2[nH]1 are the same in MIC: 25 µg/mL (≈ 72.2 µM) for the first, 25 µg/mL (≈ 76.1 µM) for the second.

First: O=C(O)c1cn(C2CC2)c2cc(N3CCNCC3)c(F)cc2c1=O [CIPROFLOXACIN]
Second: Cc1nnsc1C(=O)NNC(=S)Nc1cc(F)ccc1F
The MIC of the first is 100-fold lower: 2 µg/mL (≈ 6.04 µM) for the first, 200 µg/mL (≈ 607 µM) for the second.

Cc1nnsc1C(=O)NNC(=S)Nc1ccc(F)cc1 and Cc1nnsc1C(=O)NNC(=S)Nc1cccc(F)c1 are the same in MIC: 100 µg/mL (≈ 321 µM) for the first, 100 µg/mL (≈ 321 µM) for the second.

Compound Cc1nnsc1C(=O)NNC(=S)Nc1ccc([N+](=O)[O-])cc1 has an MIC of 50 µg/mL (≈ 148 µM).

Target: DNA gyrase (Staphylococcus aureus) (UniProt P0A0K8+P20831)
Sequence (P0A0K8 2-644 limits assumed): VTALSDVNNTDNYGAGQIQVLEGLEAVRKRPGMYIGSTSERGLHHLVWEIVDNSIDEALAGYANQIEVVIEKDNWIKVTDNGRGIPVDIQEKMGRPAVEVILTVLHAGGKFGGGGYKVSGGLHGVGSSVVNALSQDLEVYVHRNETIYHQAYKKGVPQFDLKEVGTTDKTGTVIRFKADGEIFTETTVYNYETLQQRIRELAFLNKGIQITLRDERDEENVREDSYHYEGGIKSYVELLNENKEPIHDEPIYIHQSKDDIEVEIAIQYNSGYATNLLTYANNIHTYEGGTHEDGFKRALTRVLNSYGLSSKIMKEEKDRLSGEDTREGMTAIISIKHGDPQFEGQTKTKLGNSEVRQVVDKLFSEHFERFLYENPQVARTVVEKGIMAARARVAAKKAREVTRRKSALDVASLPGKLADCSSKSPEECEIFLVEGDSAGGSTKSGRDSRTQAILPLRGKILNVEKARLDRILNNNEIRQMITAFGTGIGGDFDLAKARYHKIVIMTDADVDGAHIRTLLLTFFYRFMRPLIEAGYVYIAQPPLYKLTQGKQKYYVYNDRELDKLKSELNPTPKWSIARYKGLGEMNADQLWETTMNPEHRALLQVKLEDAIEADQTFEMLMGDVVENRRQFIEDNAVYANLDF
Sequence (P20831 whole entry partner): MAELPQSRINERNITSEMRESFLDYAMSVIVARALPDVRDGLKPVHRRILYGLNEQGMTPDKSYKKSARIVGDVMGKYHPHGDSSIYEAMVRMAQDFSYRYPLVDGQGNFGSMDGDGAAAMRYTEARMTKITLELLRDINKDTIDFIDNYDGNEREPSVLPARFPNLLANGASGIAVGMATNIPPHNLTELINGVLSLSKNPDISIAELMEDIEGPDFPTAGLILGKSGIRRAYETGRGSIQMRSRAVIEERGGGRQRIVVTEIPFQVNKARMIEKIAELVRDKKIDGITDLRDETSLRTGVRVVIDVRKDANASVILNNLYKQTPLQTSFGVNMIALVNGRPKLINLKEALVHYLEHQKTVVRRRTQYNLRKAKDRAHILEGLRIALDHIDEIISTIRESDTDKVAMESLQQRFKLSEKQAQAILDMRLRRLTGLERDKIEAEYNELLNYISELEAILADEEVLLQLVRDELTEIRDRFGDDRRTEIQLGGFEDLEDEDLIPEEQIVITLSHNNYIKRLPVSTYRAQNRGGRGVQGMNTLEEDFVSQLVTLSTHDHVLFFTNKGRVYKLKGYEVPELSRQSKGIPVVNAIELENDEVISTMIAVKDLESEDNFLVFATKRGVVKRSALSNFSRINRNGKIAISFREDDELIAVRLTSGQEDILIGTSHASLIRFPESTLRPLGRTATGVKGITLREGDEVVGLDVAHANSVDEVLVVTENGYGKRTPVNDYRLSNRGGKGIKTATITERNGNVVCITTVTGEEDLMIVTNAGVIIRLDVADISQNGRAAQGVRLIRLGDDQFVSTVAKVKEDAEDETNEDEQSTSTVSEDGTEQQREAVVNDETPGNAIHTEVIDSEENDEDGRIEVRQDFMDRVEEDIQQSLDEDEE
Assay: Inhibition of Staphylococcus aureus gyrase using […] DNA as substrate after 1 hr by agarose gel electrophoresis
Type: protein-complex assay
Conditions: in the assay text read “relaxed” for “supercoiled”
How it was run: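 The enzyme was incubated in the manufacturer's supercoiling assay buffer with varying compound concentrations at 37 °C for 1 h. Samples were run on a 1% agarose gel in TAE for 3 h at 50 V, stained with ethidium bromide and viewed under UV.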

In the case of Cc1nnsc1C(=O)NNC(=S)Nc1ccc([N+](=O)[O-])cc1, the inhibition was “inactive”.

System: not listed separately
Assay: (§1) Inhibition of Staphylococcus aureus topoisomerase 4 assessed as inhibition of decatenation of kDNA after 1 hr by agarose gel electrophoresis
Conditions: not given
How it was run: (§2)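 kDNA was incubated with 1 unit of topoisomerase IV in decatenation assay buffer with varying compound concentrations at 37 °C for 1 h. Reactions were stopped with 2x STOP buffer plus chloroform/iso-amyl alcohol and run on a 1% agarose gel in TAE for 1.5 h at 80 V, then stained with ethidium bromide. IC50 was the concentration preventing 50% conversion of kDNA to decatenated minicircles, derived from gel densitometry.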

O=C(NNC(=S)Nc1ccc(F)cc1F)c1cc2ccccc2[nH]1 gave a pIC50 of 3.53.

System: Staphylococcus aureus
Assay: as §1
Conditions: not given
How it was run: as §2

With Cc1nnsc1C(=O)NNC(=S)Nc1ccc([N+](=O)[O-])cc1 the inhibition was “inactive”.

System: Bacillus subtilis
Assay: Antibacterial activity against Bacillus subtilis ATCC 6633 by agar dilution method
Type: functional
Conditions: not given

O=C(NNC(=S)Nc1ccc(F)cc1F)c1cc2ccccc2[nH]1 and O=C(NNC(=S)Nc1ccc(F)cc1)c1cc2ccccc2[nH]1 are the same in MIC: 100 µg/mL (≈ 289 µM) for the first, 100 µg/mL (≈ 305 µM) for the second.

First: O=C(O)c1cn(C2CC2)c2cc(N3CCNCC3)c(F)cc2c1=O [CIPROFLOXACIN]
Second: Cc1nnsc1C(=O)NNC(=S)Nc1cc(F)ccc1F
The MIC of the first is lower: < 0.125 µg/mL for the first, 200 µg/mL (≈ 607 µM) for the second.

First: Cc1nnsc1C(=O)NNC(=S)Nc1ccc(F)cc1
Second: Cc1nnsc1C(=O)NNC(=S)Nc1cccc(F)c1
The MIC of the first is 2-fold lower: 200 µg/mL (≈ 642 µM) for the first, 400 µg/mL (≈ 1280 µM) for the second.

For Cc1nnsc1C(=O)NNC(=S)Nc1ccc([N+](=O)[O-])cc1, the MIC was 100 µg/mL (≈ 296 µM).

System: Staphylococcus aureus
Assay: Antibacterial activity against Staphylococcus aureus NCTC 4163 by agar dilution method
Type: functional
Conditions: not given

O=C(NNC(=S)Nc1ccc(F)cc1F)c1cc2ccccc2[nH]1 and O=C(NNC(=S)Nc1ccc(F)cc1)c1cc2ccccc2[nH]1 are the same in MIC: 100 µg/mL (≈ 289 µM) for the first, 100 µg/mL (≈ 305 µM) for the second.

First: O=C(O)c1cn(C2CC2)c2cc(N3CCNCC3)c(F)cc2c1=O [CIPROFLOXACIN]
Second: Cc1nnsc1C(=O)NNC(=S)Nc1cc(F)ccc1F
The MIC of the first is 800-fold lower: 0.5 µg/mL (≈ 1.51 µM) for the first, 400 µg/mL (≈ 1210 µM) for the second.

First: Cc1nnsc1C(=O)NNC(=S)Nc1ccc(F)cc1
Second: Cc1nnsc1C(=O)NNC(=S)Nc1cccc(F)c1
The MIC of the first is 2-fold higher: 400 µg/mL (≈ 1280 µM) for the first, 200 µg/mL (≈ 642 µM) for the second.

Work on Cc1nnsc1C(=O)NNC(=S)Nc1ccc([N+](=O)[O-])cc1 yielded an MIC of 100 µg/mL (≈ 296 µM).

System: Staphylococcus epidermidis
Assay: Antibacterial activity against Staphylococcus epidermidis ATCC 12228 by agar dilution method
Type: functional
Conditions: not given

O=C(NNC(=S)Nc1ccc(F)cc1F)c1cc2ccccc2[nH]1 and O=C(NNC(=S)Nc1ccc(F)cc1)c1cc2ccccc2[nH]1 are the same in MIC: 100 µg/mL (≈ 289 µM) for the first, 100 µg/mL (≈ 305 µM) for the second.

Compared with O=C(O)c1cn(C2CC2)c2cc(N3CCNCC3)c(F)cc2c1=O [CIPROFLOXACIN], Cc1nnsc1C(=O)NNC(=S)Nc1cc(F)ccc1F is 800-fold higher in MIC: 0.5 µg/mL (≈ 1.51 µM) for the first, 400 µg/mL (≈ 1210 µM) for the second.

Compared with Cc1nnsc1C(=O)NNC(=S)Nc1ccc(F)cc1, Cc1nnsc1C(=O)NNC(=S)Nc1cccc(F)c1 is 2-fold higher in MIC: 200 µg/mL (≈ 642 µM) for the first, 400 µg/mL (≈ 1280 µM) for the second.

Cc1nnsc1C(=O)NNC(=S)Nc1ccc([N+](=O)[O-])cc1 gave an MIC of 100 µg/mL (≈ 296 µM).

System: Staphylococcus aureus
Assay: Antibacterial activity against Staphylococcus aureus ATCC 6538 by agar dilution method
Type: functional
Conditions: not given

O=C(NNC(=S)Nc1ccc(F)cc1F)c1cc2ccccc2[nH]1 and O=C(NNC(=S)Nc1ccc(F)cc1)c1cc2ccccc2[nH]1 are the same in MIC: 100 µg/mL (≈ 289 µM) for the first, 100 µg/mL (≈ 305 µM) for the second.

First: O=C(O)c1cn(C2CC2)c2cc(N3CCNCC3)c(F)cc2c1=O [CIPROFLOXACIN]
Second: Cc1nnsc1C(=O)NNC(=S)Nc1cc(F)ccc1F
The MIC of the first is 800-fold lower: 0.5 µg/mL (≈ 1.51 µM) for the first, 400 µg/mL (≈ 1210 µM) for the second.

Cc1nnsc1C(=O)NNC(=S)Nc1ccc(F)cc1 and Cc1nnsc1C(=O)NNC(=S)Nc1cccc(F)c1 are the same in MIC: 400 µg/mL (≈ 1280 µM) for the first, 400 µg/mL (≈ 1280 µM) for the second.

Cc1nnsc1C(=O)NNC(=S)Nc1ccc([N+](=O)[O-])cc1 showed an MIC of 100 µg/mL (≈ 296 µM).

System: Staphylococcus aureus
Assay: Antibacterial activity against Staphylococcus aureus ATCC 29213 by agar dilution method
Type: functional
Conditions: not given

Going from O=C(NNC(=S)Nc1ccc(F)cc1F)c1cc2ccccc2[nH]1 to O=C(NNC(=S)Nc1ccc(F)cc1)c1cc2ccccc2[nH]1, the MIC falls from 200 µg/mL (≈ 577 µM) to 100 µg/mL (≈ 305 µM) (2-fold).

Compared with O=C(O)c1cn(C2CC2)c2cc(N3CCNCC3)c(F)cc2c1=O [CIPROFLOXACIN], Cc1nnsc1C(=O)NNC(=S)Nc1cc(F)ccc1F is 800-fold higher in MIC: 0.5 µg/mL (≈ 1.51 µM) for the first, 400 µg/mL (≈ 1210 µM) for the second.

Cc1nnsc1C(=O)NNC(=S)Nc1ccc(F)cc1 and Cc1nnsc1C(=O)NNC(=S)Nc1cccc(F)c1 are the same in MIC: 400 µg/mL (≈ 1280 µM) for the first, 400 µg/mL (≈ 1280 µM) for the second.

For Cc1nnsc1C(=O)NNC(=S)Nc1ccc([N+](=O)[O-])cc1, the MIC was 200 µg/mL (≈ 591 µM).

System: Staphylococcus aureus
Assay: Antibacterial activity against Staphylococcus aureus ATCC 25923 by agar dilution method
Type: functional
Conditions: not given

O=C(NNC(=S)Nc1ccc(F)cc1F)c1cc2ccccc2[nH]1 and O=C(NNC(=S)Nc1ccc(F)cc1)c1cc2ccccc2[nH]1 are the same in MIC: 100 µg/mL (≈ 289 µM) for the first, 100 µg/mL (≈ 305 µM) for the second.

Going from O=C(O)c1cn(C2CC2)c2cc(N3CCNCC3)c(F)cc2c1=O [CIPROFLOXACIN] to Cc1nnsc1C(=O)NNC(=S)Nc1cc(F)ccc1F, the MIC rises from 0.5 µg/mL (≈ 1.51 µM) to 200 µg/mL (≈ 607 µM) (400-fold).

Cc1nnsc1C(=O)NNC(=S)Nc1ccc(F)cc1 and Cc1nnsc1C(=O)NNC(=S)Nc1cccc(F)c1 are the same in MIC: 200 µg/mL (≈ 642 µM) for the first, 200 µg/mL (≈ 642 µM) for the second.

With Cc1nnsc1C(=O)NNC(=S)Nc1ccc([N+](=O)[O-])cc1 the MIC was 100 µg/mL (≈ 296 µM).
